pIC50: −log10 of the molar value. In brackets after ≈: the same amount, converted by molar mass.
Experiments:
[1] = biological target: Serine/threonine-protein kinase PLK1 (Homo sapiens, UniProt P53350); assay: Inhibition of PLK1
[2] = biological target: Serine/threonine-protein kinase PAK 4 (Homo sapiens, UniProt O96013); assay: Inhibition of PAK4 by scintillation proximity assay
[3] = Solubility in 5% dextrose solution; format: physicochemical
[4] = biological target: Serine/threonine-protein kinase Nek6 (Homo sapiens, UniProt Q9HC98); assay: Inhibition of NEK6 by scintillation proximity assay
[5] = biological target: Proto-oncogene tyrosine-protein kinase receptor Ret (Homo sapiens, UniProt P07949); assay: Inhibition of RET by scintillation proximity assay
Insulin receptor = Insulin receptor (Homo sapiens, UniProt P06213); assay: Inhibition of IR by scintillation proximity assay
[6] = biological target: MAP kinase-activated protein kinase 2 (Homo sapiens, UniProt P49137); assay: Inhibition of MAPKAPK2 by scintillation proximity assay
Sequence of MAP kinase-activated protein kinase 2 (P49137 whole entry): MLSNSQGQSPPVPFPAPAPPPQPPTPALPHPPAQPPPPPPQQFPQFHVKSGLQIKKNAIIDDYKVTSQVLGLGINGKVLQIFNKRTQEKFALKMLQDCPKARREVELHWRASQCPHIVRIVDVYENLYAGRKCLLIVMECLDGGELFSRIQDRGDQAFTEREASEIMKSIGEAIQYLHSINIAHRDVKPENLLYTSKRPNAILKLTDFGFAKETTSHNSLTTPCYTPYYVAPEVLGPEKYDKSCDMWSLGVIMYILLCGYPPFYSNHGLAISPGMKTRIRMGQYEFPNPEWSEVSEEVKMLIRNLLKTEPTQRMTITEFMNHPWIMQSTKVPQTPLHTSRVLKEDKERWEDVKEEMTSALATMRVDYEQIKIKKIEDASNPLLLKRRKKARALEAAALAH

A2780 [7] = assay: Cell cycle arrest in human A2780 cells assessed as accumulation at G2/M phase at 3 uM after 24 hrs by FACS analysis; format: functional
In short: (§1)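 A2780 cells (ECACC) seeded at 25000 cells/cm² in RPMI 1640, pH 7.4, with 10% FBS, 2 mM L-glutamine and penicillin–streptomycin, at 37 °C in 5% CO₂. After 24 h, treated for 24 h at 1 and 3 µM. Floating and trypsinised adherent cells pooled, PBS-washed, and DNA content analysed by flow cytometry.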

[8] = biological target: Protein kinase C alpha type (Homo sapiens, UniProt P17252); assay: Inhibition of PKCalpha by scintillation proximity assay
[9] = biological target: Mast/stem cell growth factor receptor Kit (Homo sapiens, UniProt P10721); assay: Inhibition of cKit by scintillation proximity assay
[10] = biological target: Vascular endothelial growth factor receptor 2 (Homo sapiens, UniProt P35968); assay: Inhibition of VEGFR2 by scintillation proximity assay
[11] = biological target: ALK tyrosine kinase receptor (Homo sapiens, UniProt Q9UM73); assay: Inhibition of ALK by scintillation proximity assay
[12] = biological target: cAMP-dependent protein kinase catalytic subunit alpha (Homo sapiens, UniProt P17612); assay: Inhibition of PKAalpha by scintillation proximity assay
[13] = Inhibition of PDGFR by scintillation proximity assay
[14] = biological target: Mitogen-activated protein kinase 1 (Homo sapiens, UniProt P28482); assay: Inhibition of ERK2
[15] = biological target: Serine/threonine-protein kinase Chk1 (Homo sapiens, UniProt O14757); assay: Inhibition of CHK1 by scintillation proximity assay
[16] = Inhibition of CK2 by scintillation proximity assay
[17] = biological target: Cell division cycle 7-related protein kinase (Homo sapiens, UniProt O00311); assay: Inhibition of CDC7 by scintillation proximity assay
A2780 [18] = assay: Antiproliferative activity against human A2780 cells after 72 hrs by CellTiter-Glo luminescence assay; details: A2780, 72 h
[19] = biological target: Serine/threonine-protein kinase PLK2 (Homo sapiens, UniProt Q9NYY3); assay: Inhibition of PLK2 by scintillation proximity assay
A2780 [20] = assay: Cell cycle arrest in human A2780 cells assessed as accumulation at G0/G1 phase at 3 uM after 24 hrs by FACS analysis; format: functional; in short: as §1
[21] = Inhibition of NIM by scintillation proximity assay
[22] = Inhibition of SULU1 by scintillation proximity assay
[23] = Solubility at pH 7; format: physicochemical; details: buffer
[24] = biological target: Insulin-like growth factor 1 receptor (Homo sapiens, UniProt P08069); assay: Inhibition of IGF1R by scintillation proximity assay
Aurora kinase A = Aurora kinase A (Homo sapiens, UniProt O14965); assay: Inhibition of Aurora A by scintillation proximity assay
Sequence of Aurora kinase A (O14965 whole entry): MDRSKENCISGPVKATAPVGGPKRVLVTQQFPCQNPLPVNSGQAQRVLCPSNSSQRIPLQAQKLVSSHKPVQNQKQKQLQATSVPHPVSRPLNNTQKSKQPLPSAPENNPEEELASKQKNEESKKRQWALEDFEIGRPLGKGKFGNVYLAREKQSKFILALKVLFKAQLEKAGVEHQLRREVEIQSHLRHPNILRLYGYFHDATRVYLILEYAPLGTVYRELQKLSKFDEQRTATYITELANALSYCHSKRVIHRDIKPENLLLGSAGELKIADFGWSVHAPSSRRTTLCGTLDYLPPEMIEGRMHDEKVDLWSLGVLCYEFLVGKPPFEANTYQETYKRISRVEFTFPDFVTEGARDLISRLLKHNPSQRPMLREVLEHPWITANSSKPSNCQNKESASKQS

[25] = biological target: Cyclin-dependent kinase 1/cyclin B1 (Homo sapiens, UniProt P06493); assay: Inhibition of CDK1/cyclin B; format: protein-complex assay
Sequence of Cyclin-dependent kinase 1/cyclin B1 (P06493 whole entry): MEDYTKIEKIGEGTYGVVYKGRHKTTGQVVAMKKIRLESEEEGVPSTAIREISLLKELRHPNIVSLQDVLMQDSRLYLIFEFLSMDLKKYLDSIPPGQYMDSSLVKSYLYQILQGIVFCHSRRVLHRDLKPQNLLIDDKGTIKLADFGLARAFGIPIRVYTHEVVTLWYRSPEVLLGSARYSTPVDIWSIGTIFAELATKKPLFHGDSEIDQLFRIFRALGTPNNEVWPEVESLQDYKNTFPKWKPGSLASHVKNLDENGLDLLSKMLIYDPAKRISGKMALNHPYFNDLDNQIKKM
Sequence of Cyclin-dependent kinase 1/cyclin B1 (P14635 whole entry, further chain): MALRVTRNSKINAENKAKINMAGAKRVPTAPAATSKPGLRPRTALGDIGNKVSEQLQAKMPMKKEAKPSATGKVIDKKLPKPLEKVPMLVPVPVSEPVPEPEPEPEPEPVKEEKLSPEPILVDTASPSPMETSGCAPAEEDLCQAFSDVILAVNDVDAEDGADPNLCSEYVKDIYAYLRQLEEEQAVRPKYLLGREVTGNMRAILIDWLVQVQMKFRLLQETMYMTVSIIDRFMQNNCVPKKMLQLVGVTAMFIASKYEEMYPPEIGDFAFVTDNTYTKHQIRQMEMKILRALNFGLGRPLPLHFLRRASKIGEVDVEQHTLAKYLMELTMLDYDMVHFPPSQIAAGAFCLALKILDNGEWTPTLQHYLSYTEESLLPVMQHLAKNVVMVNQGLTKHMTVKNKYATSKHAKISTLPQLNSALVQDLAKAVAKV

[26] = biological target: Glycogen synthase kinase-3 beta (Homo sapiens, UniProt P49841); assay: Inhibition of GSK3-beta by scintillation proximity assay
Sequence of Glycogen synthase kinase-3 beta (P49841 whole entry): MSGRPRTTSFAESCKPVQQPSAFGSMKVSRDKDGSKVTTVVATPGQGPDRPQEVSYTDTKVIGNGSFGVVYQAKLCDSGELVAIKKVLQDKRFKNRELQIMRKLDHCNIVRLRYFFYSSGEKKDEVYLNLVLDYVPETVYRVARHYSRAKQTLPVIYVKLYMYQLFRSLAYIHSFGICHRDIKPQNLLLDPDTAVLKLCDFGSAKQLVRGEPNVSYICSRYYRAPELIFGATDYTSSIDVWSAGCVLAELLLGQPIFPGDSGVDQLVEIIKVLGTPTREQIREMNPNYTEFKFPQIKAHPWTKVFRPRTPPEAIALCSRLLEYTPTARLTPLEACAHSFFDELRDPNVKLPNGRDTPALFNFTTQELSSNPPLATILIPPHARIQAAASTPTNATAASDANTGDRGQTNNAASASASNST

[27] = biological target: Cyclin-dependent kinase 2/cyclin E1 (Homo sapiens, UniProt P24941); assay: Inhibition of CDK2/cyclin E by scintillation proximity assay; format: protein-complex assay
[28] = biological target: Hepatocyte growth factor receptor (Homo sapiens, UniProt P08581)
[29] = biological target: Mitogen-activated protein kinase 14 (Homo sapiens, UniProt Q16539); assay: Inhibition of p38alpha
[30] = biological target: RAC-alpha serine/threonine-protein kinase (Homo sapiens, UniProt P31749); assay: Inhibition of AKT1
[31] = Inhibition of STK2 by scintillation proximity assay
[32] = biological target: Receptor-type tyrosine-protein kinase FLT3 (Homo sapiens, UniProt P36888); assay: Inhibition of FLT3 by scintillation proximity assay
[33] = biological target: Cyclin-dependent kinase 2/cyclin A (Homo sapiens, UniProt P24941); assay: Inhibition of human CDK2/cyclin A expressed in Escherichia coli BL21 by scintillation proximity assay
[34] = biological target: Tyrosine-protein kinase ABL1 (Homo sapiens, UniProt P00519); assay: Inhibition of c-ABL by scintillation proximity assay
A2780 [35] = assay: Inhibition of cellular DNA synthesis in human A2780 cells assessed as BrdU incorporation into nuclear DNA at 3 uM after 24 hrs by Hoechst 33342 staining-based microscopic analysis; format: functional; set-up: scale not given: the % may be the effect or the level left
In short: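 A2780 human ovarian adenocarcinoma cells were seeded at 25000 cells/cm² in RPMI 1640 pH 7.4 with 10% FBS, 2 mM L-glutamine and penicillin–streptomycin. They were kept at 37 °C in 5% CO₂. After 24 h they were exposed to compound for 24 h. Floating and adherent cells were harvested with trypsin/EDTA, washed in PBS, and split for flow cytometry, immunoblot and BrdU incorporation.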

[36] = biological target: Fibroblast growth factor receptor 1 (Homo sapiens, UniProt P11362); assay: Inhibition of FGFR1 by scintillation proximity assay
Aurora kinase B = Aurora kinase B (Homo sapiens, UniProt Q96GD4); assay: Inhibition of Aurora B by scintillation proximity assay
Sequence of Aurora kinase B (Q96GD4 whole entry): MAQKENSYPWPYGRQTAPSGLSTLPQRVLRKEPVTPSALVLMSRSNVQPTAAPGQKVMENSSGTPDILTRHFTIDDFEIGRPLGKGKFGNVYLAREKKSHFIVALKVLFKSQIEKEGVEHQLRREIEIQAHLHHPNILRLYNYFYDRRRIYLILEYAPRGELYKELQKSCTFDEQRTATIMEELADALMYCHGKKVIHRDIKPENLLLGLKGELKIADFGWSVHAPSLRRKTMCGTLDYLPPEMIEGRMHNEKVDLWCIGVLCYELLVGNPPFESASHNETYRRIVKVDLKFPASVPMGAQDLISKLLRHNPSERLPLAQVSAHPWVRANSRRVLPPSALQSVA

A2780 [37] = assay: Cell cycle arrest in human A2780 cells assessed as accumulation at S phase at 3 uM after 24 hrs by FACS analysis; format: functional; in short: as §1
[38] = biological target: Inhibitor of nuclear factor kappa-B kinase subunit beta (Homo sapiens, UniProt O14920); assay: Inhibition of IKK2 by scintillation proximity assay
[39] = biological target: Cyclin-dependent kinase 5/CDK5 activator 1 (Homo sapiens, UniProt Q00535); assay: Inhibition of CDK5/p25 by scintillation proximity assay; format: protein-complex assay
[40] = biological target: Vascular endothelial growth factor receptor 3 (Homo sapiens, UniProt P35916); assay: Inhibition of VEGFR3 by scintillation proximity assay
Sequence of Vascular endothelial growth factor receptor 3 (P35916 whole entry): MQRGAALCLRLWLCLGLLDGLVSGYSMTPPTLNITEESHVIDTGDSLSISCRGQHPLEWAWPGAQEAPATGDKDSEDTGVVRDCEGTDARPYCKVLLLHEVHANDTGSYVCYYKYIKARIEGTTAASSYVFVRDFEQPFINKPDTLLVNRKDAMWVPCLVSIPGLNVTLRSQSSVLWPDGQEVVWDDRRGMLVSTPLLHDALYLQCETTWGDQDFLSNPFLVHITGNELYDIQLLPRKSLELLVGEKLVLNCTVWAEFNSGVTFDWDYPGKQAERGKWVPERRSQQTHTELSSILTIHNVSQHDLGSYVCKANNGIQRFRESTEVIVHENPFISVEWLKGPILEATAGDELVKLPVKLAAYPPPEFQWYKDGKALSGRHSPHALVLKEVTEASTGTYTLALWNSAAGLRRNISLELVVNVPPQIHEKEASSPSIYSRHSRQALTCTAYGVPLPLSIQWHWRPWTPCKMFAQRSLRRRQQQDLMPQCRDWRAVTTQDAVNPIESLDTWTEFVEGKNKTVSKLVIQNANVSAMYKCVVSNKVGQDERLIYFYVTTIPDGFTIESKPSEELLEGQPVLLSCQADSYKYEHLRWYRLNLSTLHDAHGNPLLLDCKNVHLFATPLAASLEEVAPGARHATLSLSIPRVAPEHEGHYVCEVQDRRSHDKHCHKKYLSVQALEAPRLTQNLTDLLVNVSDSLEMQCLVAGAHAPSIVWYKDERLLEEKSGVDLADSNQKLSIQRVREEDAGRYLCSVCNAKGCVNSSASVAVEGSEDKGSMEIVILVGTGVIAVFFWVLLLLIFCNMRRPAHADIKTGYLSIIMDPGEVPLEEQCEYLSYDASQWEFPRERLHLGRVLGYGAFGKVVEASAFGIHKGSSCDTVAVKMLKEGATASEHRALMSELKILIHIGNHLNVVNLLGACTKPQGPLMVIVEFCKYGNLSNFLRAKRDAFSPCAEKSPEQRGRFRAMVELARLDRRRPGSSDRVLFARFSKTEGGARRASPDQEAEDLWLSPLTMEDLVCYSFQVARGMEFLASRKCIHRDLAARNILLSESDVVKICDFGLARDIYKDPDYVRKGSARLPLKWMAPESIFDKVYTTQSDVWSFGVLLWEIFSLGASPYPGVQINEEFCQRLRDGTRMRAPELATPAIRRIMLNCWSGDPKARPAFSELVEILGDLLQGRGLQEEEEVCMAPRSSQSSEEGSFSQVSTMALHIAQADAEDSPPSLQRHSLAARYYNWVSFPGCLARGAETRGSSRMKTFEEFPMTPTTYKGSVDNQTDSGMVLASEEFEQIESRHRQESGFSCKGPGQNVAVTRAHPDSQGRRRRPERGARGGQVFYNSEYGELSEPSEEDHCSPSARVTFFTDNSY

[41] = biological target: Tyrosine-protein kinase JAK2 (Homo sapiens, UniProt O60674); assay: Inhibition of JAK2 by scintillation proximity assay
[42] = biological target: Cyclin-dependent kinase 7/ cyclin H (Homo sapiens, UniProt P50613); assay: Inhibition of CDK7/cyclin H by scintillation proximity assay; format: protein-complex assay
CYP3A4 = CYP3A4 (Homo sapiens, UniProt P08684); assay: Inhibition of human CYP3A4 assessed as residual activity at 10 uM; format: ADME; details: read-out: Activity
[43] = Volume of distribution at steady state in nu/nu mouse at 10 mg/kg, iv; format: ADME, organism-based; set-up: dose 10 mg/kg, route intravenous; details: in vivo, read-out: Vdss
In short: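 Healthy nude mice received a single 10 mg/kg iv dose as the hydrochloride salt in 5% dextrose; six mice were used in total across the iv and oral legs. Saphenous-vein blood was drawn predose and at 0.083, 0.5, 1, 6 and 24 h. Samples were spun at 10,000g for 3 min at 4 °C, and plasma was stored at −80 °C until analysis.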

[44] = AUC in nu/nu mouse at 10 mg/kg, iv; format: ADME, organism-based; set-up: dose 10 mg/kg, route intravenous; details: plasma
In short: (§2)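 Healthy nude mice given 10 mg/kg iv as the hydrochloride salt in 5% dextrose solution. Six mice in total, three per leg (iv and oral). Saphenous-vein blood taken predose and at 0.083, 0.5, 1, 6 and 24 h after iv dosing. Plasma separated by centrifugation (10,000g, 3 min, 4 °C) and stored at -80 °C until analysis.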

[45] = biological target: Cyclin-dependent kinase 4/cyclin D1 (Homo sapiens, UniProt P11802); assay: Inhibition of CDK4/cyclin D1 by scintillation proximity assay; format: protein-complex assay
[46] = Half life in nu/nu mouse at 10 mg/kg, iv; format: ADME, organism-based; set-up: dose 10 mg/kg, route intravenous; details: in vivo; in short: as §2
Mus musculus [47] = assay: Toxicity in BALB/c nu/nu mouse at 10 to 30 mg/kg, iv QD for 10 consecutive days measured post last dose; format: organism-based; set-up: dose 10-30 mg/kg, route intravenous; details: in vivo
In short: (§3)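 Tumour-bearing nude mice were dosed iv once daily for 10 consecutive days, with compound dissolved in 5% dextrose; vehicle-treated mice served as controls. Doses were 10, 20 and 30 mg/kg in the A2780 model (starting day 8), and 10 and 20 mg/kg in the HCT-116 and BX-PC3 models. Body weight change was compared with controls, and gross autopsy was performed.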

Mus musculus [48] = assay: Toxicity in BALB/c nu/nu mouse assessed as body weight reduction at 10 to 30 mg/kg, iv QD for 10 consecutive days measured post last dose; format: organism-based; set-up: dose 10-30 mg/kg, route intravenous; scale not given: the % may be the effect or the level left; details: in vivo; in short: as §3
[49] = biological target: High affinity nerve growth factor receptor (Homo sapiens, UniProt P04629); assay: Inhibition of TRKA
[50] = Cmax in nu/nu mouse at 10 mg/kg, iv; format: ADME, organism-based; set-up: dose 10 mg/kg, route intravenous; details: in vivo; in short: as §2
[51] = Clearance in nu/nu mouse at 10 mg/kg, iv; format: ADME, organism-based; set-up: dose 10 mg/kg, route intravenous; details: in vivo; in short: as §2
[52] = Plasma protein binding in human by HPLC analysis; format: ADME, cell-free; details: read-out: PPB (converted)

Sequence of Serine/threonine-protein kinase PLK1 (P53350 whole entry): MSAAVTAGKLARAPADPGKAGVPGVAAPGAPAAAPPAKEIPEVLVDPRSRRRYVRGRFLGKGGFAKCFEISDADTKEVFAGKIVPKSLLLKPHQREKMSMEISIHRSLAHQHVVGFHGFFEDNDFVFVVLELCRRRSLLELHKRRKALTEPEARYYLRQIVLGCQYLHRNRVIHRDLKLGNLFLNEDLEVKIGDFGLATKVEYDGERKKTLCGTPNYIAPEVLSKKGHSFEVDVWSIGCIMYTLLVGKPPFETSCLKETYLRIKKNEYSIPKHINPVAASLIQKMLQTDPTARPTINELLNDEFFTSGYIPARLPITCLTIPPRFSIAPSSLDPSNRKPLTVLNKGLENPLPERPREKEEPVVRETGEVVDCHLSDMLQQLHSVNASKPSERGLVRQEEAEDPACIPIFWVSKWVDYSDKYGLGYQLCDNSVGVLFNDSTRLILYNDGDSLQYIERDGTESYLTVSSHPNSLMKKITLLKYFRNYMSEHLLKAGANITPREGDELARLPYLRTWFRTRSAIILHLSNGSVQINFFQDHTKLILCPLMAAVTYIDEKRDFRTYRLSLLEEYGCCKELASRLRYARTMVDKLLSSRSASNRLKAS
Sequence of Serine/threonine-protein kinase PAK 4 (O96013 whole entry): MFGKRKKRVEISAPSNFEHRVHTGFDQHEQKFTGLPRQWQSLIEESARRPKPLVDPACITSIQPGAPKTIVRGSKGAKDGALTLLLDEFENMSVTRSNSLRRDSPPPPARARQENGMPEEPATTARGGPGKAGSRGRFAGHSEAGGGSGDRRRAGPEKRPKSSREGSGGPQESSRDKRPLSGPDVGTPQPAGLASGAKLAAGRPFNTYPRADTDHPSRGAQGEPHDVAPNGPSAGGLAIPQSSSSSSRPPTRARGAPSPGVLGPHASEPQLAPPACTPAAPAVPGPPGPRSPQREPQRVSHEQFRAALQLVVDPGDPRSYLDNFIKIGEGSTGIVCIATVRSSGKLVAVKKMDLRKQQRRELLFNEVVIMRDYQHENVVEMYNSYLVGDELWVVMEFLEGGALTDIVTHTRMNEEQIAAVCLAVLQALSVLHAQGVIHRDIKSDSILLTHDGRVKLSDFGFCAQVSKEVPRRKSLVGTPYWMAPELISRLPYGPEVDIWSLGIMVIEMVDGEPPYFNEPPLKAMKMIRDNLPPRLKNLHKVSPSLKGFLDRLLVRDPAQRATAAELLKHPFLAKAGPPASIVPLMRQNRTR

CC(C)(C)C(=O)N1Cc2c(NC(=O)c3cc(F)cc(F)c3)n[nH]c2C1(C)C
pIC50 [1]: < 5.00 | pIC50 [2]: < 5.00 | solubility [3]: 3400 µg/mL (≈ 9.03 mM) | pIC50 [4]: < 5.00 | pIC50 [5]: < 5.00 | pIC50 (Insulin receptor): < 5.00 | pIC50 [6]: < 5.00 | Activity (A2780 [7]): 26% | pIC50 [8]: < 5.00 | pIC50 [9]: < 5.00 | pIC50 [10]: < 5.00 | pIC50 [11]: < 5.00 | pIC50 [12]: < 5.00 | pIC50 [13]: < 5.00 | pIC50 [14]: < 5.00 | pIC50 [15]: < 5.00 | pIC50 [16]: < 5.00 | pIC50 [17]: < 5.00 | pIC50 (A2780 [18]): 6.51 | pIC50 [19]: < 5.00 | Activity (A2780 [20]): 22% | pIC50 [21]: < 5.00 | pIC50 [22]: < 5.00 | solubility [23]: 186 µM (≈ 70 µg/mL) | pIC50 [24]: < 5.00 | pIC50 (Aurora kinase A): < 5.00 | pIC50 [25]: 6.35 | pIC50 [26]: 5.44 | pIC50 [27]: 7.05 | pIC50 [28]: < 5.00 | pIC50 [29]: < 5.00 | pIC50 [30]: < 5.00 | pIC50 [31]: < 5.00 | pIC50 [32]: < 5.00 | pIC50 [33]: 7.22 | pIC50 [34]: < 5.00 | Activity (A2780 [35]): -96% | pIC50 [36]: < 5.00 | pIC50 (Aurora kinase B): < 5.00 | Activity (A2780 [37]): -52% | pIC50 [38]: < 5.00 | pIC50 [39]: 6.85 | pIC50 [40]: < 5.00 | pIC50 [41]: < 5.00

CC(C)CC(=O)Nc1[nH]nc2c1CN(C(=O)C1CCN(C)CC1)C2(C)C [PHA-793887]
pIC50 [1]: < 5.00 | pIC50 [2]: < 5.00 | solubility [3]: 10000 µg/mL (≈ 27.7 mM) | pIC50 [4]: < 5.00 | pIC50 [6]: < 5.00 | pIC50 [8]: < 5.00 | pIC50 [42]: 8.00 | pIC50 [11]: < 5.00 | pIC50 [12]: < 5.00 | activity at 10 µM (CYP3A4): 91% | pIC50 [15]: < 5.00 | pIC50 [17]: < 5.00 | Vd [43]: 1.36 L/kg | AUC [44]: 19.2 µM·h | pIC50 [45]: 7.21 | solubility [23]: > 225 µM | pIC50 [24]: < 5.00 | half-life [46]: 4.1 h | pIC50 (Aurora kinase A): < 5.00 | Activity (Mus musculus [47]): Non-toxic | pIC50 [25]: 7.22 | pIC50 [26]: 7.10 | pIC50 [29]: < 5.00 | pIC50 [30]: < 5.00 | Activity (Mus musculus [48]): < 10% | pIC50 [49]: < 5.00 | pIC50 [32]: < 5.00 | Cmax [50]: 36.5 µM | pIC50 [36]: < 5.00 | clearance [51]: 23.9 mL/min/kg | pIC50 (Aurora kinase B): < 5.00 | fraction unbound [52]: 0.46 | pIC50 [38]: < 5.00 | pIC50 [39]: 8.30 | pIC50 [40]: < 5.00 | pIC50 [41]: < 5.00

From ChEMBL document CHEMBL1157586 (Bioorg Med Chem, 2010)
